Test results taken from publication PMC4159695 (Molecular Microbiology, 2014).

Key:
[1] = molecular target: T1, N‐terminal PAS domain from XC_2579 (Tk 4, residues 1 to 165) (Xanthomonas campestris pv. campestris, UniProt Q8PA41); assay: Isothermal titration calorimetry of DSF and structural analogues binding to Tk 4; conditions: ITC; for △H: change in enthalpy upon binding; for △S (cal mol^−1 per degree): change in entropy upon binding
T1 sequence (Q8PA41 14-178): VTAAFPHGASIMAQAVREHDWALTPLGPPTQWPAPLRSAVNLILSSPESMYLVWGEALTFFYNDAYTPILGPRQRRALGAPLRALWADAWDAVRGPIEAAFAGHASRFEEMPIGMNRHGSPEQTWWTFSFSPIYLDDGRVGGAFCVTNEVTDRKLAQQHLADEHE
How it was run: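 His6-tagged XC_2579 PAS domain construct (Tk 4) expressed in E. coli BL21(DE3) with 0.25 mM IPTG at 37°C for 1 h. Purified by Ni2+ affinity; tag cleaved with HRV 3C protease. Heats corrected against buffer control; one-site fit for Kd, ΔH, ΔS. Repeated at least twice.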

[2] = molecular target: T2, full‐length XC_2579 protein (RpfS) (Xanthomonas campestris pv. campestris, UniProt Q8PA41); assay: Isothermal titration calorimetry of DSF binding to full-length XC_2579
T2 sequence (Q8PA41 14-968): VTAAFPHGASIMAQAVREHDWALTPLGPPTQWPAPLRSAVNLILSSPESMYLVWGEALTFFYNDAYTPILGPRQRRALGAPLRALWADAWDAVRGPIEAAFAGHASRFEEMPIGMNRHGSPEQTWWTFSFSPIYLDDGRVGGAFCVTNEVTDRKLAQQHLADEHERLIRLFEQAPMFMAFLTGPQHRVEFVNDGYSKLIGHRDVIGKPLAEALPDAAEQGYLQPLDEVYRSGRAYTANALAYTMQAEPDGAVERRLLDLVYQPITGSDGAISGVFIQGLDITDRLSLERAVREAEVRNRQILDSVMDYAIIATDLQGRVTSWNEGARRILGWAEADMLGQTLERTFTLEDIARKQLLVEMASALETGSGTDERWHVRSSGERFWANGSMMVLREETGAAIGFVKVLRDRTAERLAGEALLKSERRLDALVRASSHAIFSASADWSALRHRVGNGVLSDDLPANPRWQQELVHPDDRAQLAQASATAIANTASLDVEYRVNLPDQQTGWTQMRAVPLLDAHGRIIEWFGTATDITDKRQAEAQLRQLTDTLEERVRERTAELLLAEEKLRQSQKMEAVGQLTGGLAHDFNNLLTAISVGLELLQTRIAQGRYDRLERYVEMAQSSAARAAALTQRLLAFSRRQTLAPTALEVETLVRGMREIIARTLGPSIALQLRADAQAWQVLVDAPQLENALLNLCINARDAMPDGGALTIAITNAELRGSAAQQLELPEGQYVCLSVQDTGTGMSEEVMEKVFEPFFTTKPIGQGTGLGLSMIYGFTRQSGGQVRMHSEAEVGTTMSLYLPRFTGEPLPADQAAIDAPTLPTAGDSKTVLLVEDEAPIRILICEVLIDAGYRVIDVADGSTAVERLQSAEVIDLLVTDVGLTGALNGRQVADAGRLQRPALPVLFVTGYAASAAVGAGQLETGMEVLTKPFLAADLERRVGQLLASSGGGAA

[3] = molecular target: T3, Tk 1 (XC_2579 N‐terminal amino acid residues 1 to 360) (Xanthomonas campestris pv. campestris, UniProt Q8PA41); assay: Isothermal titration calorimetry of DSF binding to truncation Tk 1; conditions: ITC, Tk 1, in words
T3 sequence (Q8PA41 14-373): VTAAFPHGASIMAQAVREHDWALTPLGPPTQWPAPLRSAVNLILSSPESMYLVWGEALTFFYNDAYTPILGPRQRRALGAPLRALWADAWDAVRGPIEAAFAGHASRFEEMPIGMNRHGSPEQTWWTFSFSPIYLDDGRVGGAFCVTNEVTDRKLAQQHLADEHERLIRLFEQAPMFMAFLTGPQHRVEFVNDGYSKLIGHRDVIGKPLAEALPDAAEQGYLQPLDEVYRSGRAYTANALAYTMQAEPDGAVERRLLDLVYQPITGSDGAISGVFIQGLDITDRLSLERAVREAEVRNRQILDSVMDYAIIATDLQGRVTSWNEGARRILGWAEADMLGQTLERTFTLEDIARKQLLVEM

[4] = system: Tk2 (XC_2579 amino acid residues 530–955); assay: Isothermal titration calorimetry of DSF binding to truncation Tk 2; set-up: species or system Xanthomonas campestris pv. campestris; conditions: ITC, Tk2, in words
[5] = molecular target: T4, Tk 3 (XC_2579 amino residues 1 to 240) (Xanthomonas campestris pv. campestris, UniProt Q8PA41); assay: Isothermal titration calorimetry of DSF binding to truncation Tk 3; conditions: ITC, Tk 3, in words
T4 sequence (Q8PA41 14-253): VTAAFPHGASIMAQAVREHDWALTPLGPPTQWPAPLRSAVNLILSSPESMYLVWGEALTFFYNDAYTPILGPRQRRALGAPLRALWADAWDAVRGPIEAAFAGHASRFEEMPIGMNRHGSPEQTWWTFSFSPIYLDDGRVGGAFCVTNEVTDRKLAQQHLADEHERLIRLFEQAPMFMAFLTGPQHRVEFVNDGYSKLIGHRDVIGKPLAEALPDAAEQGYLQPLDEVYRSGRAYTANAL

XC_0107 gfp fusion = assay: XC_0107 gfp reporter fusion expression induced by DSF; assay type: cell-based, Xanthomonas campestris; conditions: rpfFC strain carrying reporter; 50 μM synthetic DSF, 14 h
[6] = system: PAS domain of Mycobacterium tuberculosis Rv1364c; conditions: ref King‐Scott et al., 2011, cited from earlier work; for binding to PAS domain: in words
[7] = Kd (M), Tk 4, higher concentrations of analogues used to estimate Kd

Compound: CC(C)CCCCCCCCCC(=O)O [11‐methyl‐dodecanoic acid]
- Kd [1, 7]: 0.0069 M
- Kd ([1]; Kd, Tk 4): > 0.001 M

Compound: CC(C)CCCCCCC/C=C\C(=O)O [DSF, cis‐11‐methyl‐2‐dodecenoic acid]
- Kd [2]: 1.4 µM
- DSF binding [3]: bound DSF with high affinity
- DSF binding [4]: no binding was detected
- DSF binding [5]: High affinity DSF binding
- DSF binding ([1]; Tk 4, in words): High affinity DSF binding
- △H ([1]; Tk 4): -6.69 kJ/mol
- △S (cal mol^−1 per degree) ([1]; Tk 4): 59.73 cal mol^−1 per degree
- expression of GFP (XC_0107 gfp reporter) (XC_0107 gfp fusion): activated

Compound: CCCCCCCCCCCC(=O)O [Dodecanoic acid]
- Kd [1, 7]: 0.0149 M
- Kd ([1]; Kd, Tk 4): > 0.001 M

Compound: CCCCCC/C=C\CCCCCCCC(=O)O [Palmitoleic acid]
- binding to PAS domain [6]: bind

Compound: CCCCCCCCC/C=C\C(=O)O [cis‐2‐dodecenoic acid (BDSF), cis‐2‐dodecenoic acid]
- △H ([1]; Tk 4): -5.06 kJ/mol
- △S (cal mol^−1 per degree) ([1]; Tk 4): 58.05 cal mol^−1 per degree
- Kd [1, 7]: 7.1e-06 M
- Kd ([1]; Kd, Tk 4, PBS buffer at 25°C): 7e-06 M

Compound: CCCCCCCC/C=C\CCCCCCCC(=O)O [oleic acid]
- binding to PAS domain [6]: bind

Compound: CCCCCCCCCCCCCCCC(=O)O [palmitic acid]
- affinity relative to palmitoleic acid (times lower) [6]: 100 times

Compound: CC(C)CCCCCCC/C=C/C(=O)O [trans‐11‐methyl‐2‐dodecenoic acid]
- Kd [1, 7]: 0.00113 M
- Kd ([1]; Kd, Tk 4): > 0.001 M
